Assay outcomes deposited in PubChem BioAssay by The Scripps Research Institute Molecular Screening Center.
An excerpt weighted towards active compounds, which were near 1.2% of everything screened.
proCasp3 act: procaspase-3 (human) activation | P42574 | recombinant procaspase-3 D3A, Ac-DEVD-pNA absorbance 405 nm | activation, % at 8.5 µM | hit rate 0.11% among 330,000 | AID 463141;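 active = activation above the mean of all tested compounds plus 3 SD, cut at about 21% in these data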;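 also: 0% = DMSO alone and 100% = DMSO wells spiked with extra 5 µM PC-3 D3A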
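Compound: 8.5 µM single point, 0.8% DMSO / Material: Autoprocessing-dead procaspase-3 D3A mutant enzyme / Timing: 1 h preincubation plus 2 h reaction at 25 °C / Medium: Zinc-free HEPES/NaCl buffer with 0.01% Triton X-100 at pH 7.4 / Technique: 405 nm absorbance of p-nitroaniline, reads at 0 and 120 min / Repeats: one well per compound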
IDE act: IDE (human) activation, cell-based; AID 493087; HEK cells, FAbeta-B cleavage, fluorescence polarization; 0% vehicle, 100% cell-free pure enzyme wells; P14735; hit rate 0.073% among 340,000; activation, % at 5.96 µM;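 active = activation above the mean of all tested compounds plus 3 SD, set per screening campaign, cut at about 17% in these data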
procasp7 counter: activates human procaspase-7, counter-screen for procaspase-3 activators; recombinant procaspase-7, Ac-DEVD-pNA absorbance 405 nm; D23A/D198A/D206A triple mutant, cannot self-cleave; scale: DMSO 0, 5 µM enzyme 100; activation, % at 8.5 µM; hit rate 0.093% among 330,000; AID 463210;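 active = percent activation above the screen-wide mean plus 3 SD, cut at about 25% in these data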
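Assay system: Uncleavable procaspase-7 mutant enzyme | Input: 2 µM procaspase-7 mutant as dispensed | Timing: 1 h compound preincubation, 2 h substrate cleavage, 25 °C | Repeats: One well per compound | Control set: DMSO wells as 0%, DMSO with 5 µM added PC-7 as 100% | Technique: Epi-absorbance of released pNA at 405 nm, two timepoints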
TPT1 inh: inhibitors of Candida albicans tRNA 2'-phosphotransferase TPT1; recombinant caTPT1, FP RNA substrate dephosphorylation; inhibition, % at 5 µM; hit rate 0.81% among 300,000;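 active = inhibition above the mean of all tested compounds plus 3 SD, set per screening campaign, cut at about 24% in these data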;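 also: plate controls were DMSO alone for no effect and ferristatin control at 100 nM for full effect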
IDE cell inh: inhibitors of human insulin-degrading enzyme in cells; P14735; HEK cells, FAbetaB cleavage, fluorescence polarization; inhibition, % at 5.59 µM; hit rate 0.41% among 320,000; AID 434962;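 active = percent inhibition above the average of all tested compounds plus 3 SD, set per screening campaign, cut at about 16% in these data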;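 also: IDE supplied by intact live HEK cells; FP after avidin binding of uncleaved biotin substrate so inhibition keeps polarization high; 0% = DMSO wells and 100% = 60 µM reference IDE inhibitor Ii1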
PC3 D3A act: counter-screen: procaspase-3 (human) activation | recombinant PC-3 D3A, Ac-DEVD-pNA absorbance 405 nm; aspartates 9, 28, 175 changed to alanine; 100% = enzyme control | shares compounds with procasp7 counter | activation, % at 8.5 µM | 290 tested, under 10 active | AID 493114;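 active = mean percent activation across triplicates above a set limit taken from the earlier primary procaspase-3 screen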;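 also: 0% = DMSO wells and 100% = DMSO wells with 5 µM added PC-3 D3A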
Procasp7 act: procaspase-7 (human) activation, dual activator confirmation; shares compounds with procasp7 counter; recombinant procaspase-7, Ac-DEVD-pNA absorbance 405 nm; D23A/D198A/D206A mutant that cannot self-cleave; activation, % at 8.5 µM; 290 tested, under 10 active; AID 493115;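 active = mean activation above a set limit carried over from the earlier primary screen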;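 also: 0% = DMSO only and 100% = DMSO with added 5 µM PC-7 enzyme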
Starred values were filed as active, the others as inactive.

How did CC(C)(C)c1ccc(/C=N/NC(=S)NCc2ccccc2)cc1 do in these assays?
proCasp3 act: 7.1; IDE act: 4.6; procasp7 counter: 3.4; TPT1 inh: -2.7; IDE cell inh: 1.3

How did COc1ccccc1NC(=O)C(C)OC(=O)C1CCC(C(C)(C)C)CC1 (stereo not drawn) do in these assays?
proCasp3 act: -11.4; IDE act: 0.4; procasp7 counter: -1.3; TPT1 inh: -0.8; IDE cell inh: 1.4

What do the screens show for `CCN1CCc2c(sc(NC(=O)c3ccc(S(=O)(=O)N(C)CC4CCCO4)cc3)c2C(N)=O)C1` (stereo not drawn)?
proCasp3 act: -2.1; IDE act: 4.8; procasp7 counter: 1.8; TPT1 inh: 8.7; IDE cell inh: 2.5

How did COc1ccc(-c2nc3ccccc3nc2-c2ccc(OC)cc2)cc1 do in these assays?
proCasp3 act: 31.8*; IDE act: 3.4; procasp7 counter: 32.6*; TPT1 inh: -1.8; IDE cell inh: -0.1; PC3 D3A act: -29.5; Procasp7 act: -35.6

What do the screens show for `C=CCOc1ccc(C2C(C#N)=C(N)N(Nc3ccccc3)C3=C2C(=O)CC(C)(C)C3)cc1OC` (stereo not drawn)?
proCasp3 act: 19.1; IDE act: -1.1; procasp7 counter: 34.5*; TPT1 inh: 1.5; IDE cell inh: 2.6; PC3 D3A act: -3.9; Procasp7 act: -5.7

How did COc1ccc(C2CC(c3ccc(C(F)(F)F)cc3)=NN2c2ccc(S(N)(=O)=O)cc2)cc1 (stereo not drawn) do in these assays?
proCasp3 act: 22.5*; IDE act: 0.3; procasp7 counter: 28.2*; PC3 D3A act: -30.8; Procasp7 act: -35.7

How did Cc1cccc(NC(=O)CNC(=O)c2sc3ccccc3c2Cl)n1 do in these assays?
proCasp3 act: 5.4; IDE act: 4.4; procasp7 counter: 1.9; TPT1 inh: 6.4; IDE cell inh: 1.8

How did CCCCn1c(NC(=O)c2ccccc2)c(C#N)c2nc3ccccc3nc21 do in these assays?
IDE act: -3.7

How did COc1ccccc1N1C(=O)C2C(C(=O)c3ccccc3)=NN(c3ccccc3)C2C1=O (stereo not drawn) do in these assays?
proCasp3 act: 20.2; IDE act: -27.9; procasp7 counter: 33.0*; TPT1 inh: 23.1; IDE cell inh: 15.9; PC3 D3A act: 25.9*; Procasp7 act: 18.2

How did CCCn1cnc2cc(NCc3cccc(OC)c3O)ccc21 do in these assays?
proCasp3 act: -5.5; IDE act: 3.5; procasp7 counter: 14.9; TPT1 inh: 2.8; IDE cell inh: -3.1

Results for COc1ccc(C2CC(c3ccccc3F)=NN2c2ccc(S(N)(=O)=O)cc2)cc1 (stereo not drawn) ?
proCasp3 act: 34.2*; IDE act: 3.0; procasp7 counter: 35.5*; PC3 D3A act: -29.0; Procasp7 act: -34.2

How did O=C(NNC(=O)c1cc2cc3ccccc3nc2s1)c1cccc(C(F)(F)F)c1 do in these assays?
proCasp3 act: 0.0; IDE act: 2.4; procasp7 counter: 26.0*; TPT1 inh: -1.3; IDE cell inh: 5.6; PC3 D3A act: -23.0; Procasp7 act: -19.1

Results for COC(=O)C1=NN(c2ccc(Cl)cc2)C2C(=O)N(c3ccccc3OC)C(=O)C12 (stereo not drawn) ?
proCasp3 act: 15.0; IDE act: 3.1; procasp7 counter: 30.2*; TPT1 inh: 1.4; IDE cell inh: 3.1; PC3 D3A act: 9.7; Procasp7 act: 6.6

Results for CCOC(=O)C1=NN(c2ccc(OC)cc2)C2C(=O)N(c3ccccc3OC)C(=O)C12 (stereo not drawn) ?
proCasp3 act: 3.3; IDE act: -1.5; procasp7 counter: 9.8; TPT1 inh: 2.7; IDE cell inh: 1.9
